How the values were obtained:
[1] = biological target: T1, Adenosine receptor A1 (Homo sapiens, UniProt P30542); experiment: Displacement of [3H]DPCPX from human adenosine A1 receptor expressed in CHO cells after 120 mins by scintillation counter; type: cell-based
T1 sequence (P30542 whole entry): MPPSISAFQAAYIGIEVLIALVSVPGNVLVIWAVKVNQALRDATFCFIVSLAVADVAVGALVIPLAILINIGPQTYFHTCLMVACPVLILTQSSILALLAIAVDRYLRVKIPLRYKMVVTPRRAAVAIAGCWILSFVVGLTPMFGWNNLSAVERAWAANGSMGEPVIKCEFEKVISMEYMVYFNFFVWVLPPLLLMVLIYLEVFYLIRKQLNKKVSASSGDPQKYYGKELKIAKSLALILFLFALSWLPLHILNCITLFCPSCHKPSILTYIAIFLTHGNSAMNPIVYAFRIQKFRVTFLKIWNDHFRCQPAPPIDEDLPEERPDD
Method in brief: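 Membranes from CHO cells expressing human A1 (50 μg protein), in 50 mM Tris-HCl pH 7.4, pretreated with adenosine deaminase 2 IU/mL. [³H]DPCPX 1 nM, 6–8 test concentrations, 120 min at 25 °C. Nonspecific binding with 1 μM DPCPX. GF/B filtration. Ki by Cheng–Prusoff.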

[2] = biological target: Adenosine receptor A2a (Homo sapiens, UniProt P29274); experiment: Displacement of [3H]ZM241385 from human adenosine A2A receptor expressed in CHO cells after 60 mins by scintillation counter; type: cell-based
Sequence of Adenosine receptor A2a (P29274 whole entry): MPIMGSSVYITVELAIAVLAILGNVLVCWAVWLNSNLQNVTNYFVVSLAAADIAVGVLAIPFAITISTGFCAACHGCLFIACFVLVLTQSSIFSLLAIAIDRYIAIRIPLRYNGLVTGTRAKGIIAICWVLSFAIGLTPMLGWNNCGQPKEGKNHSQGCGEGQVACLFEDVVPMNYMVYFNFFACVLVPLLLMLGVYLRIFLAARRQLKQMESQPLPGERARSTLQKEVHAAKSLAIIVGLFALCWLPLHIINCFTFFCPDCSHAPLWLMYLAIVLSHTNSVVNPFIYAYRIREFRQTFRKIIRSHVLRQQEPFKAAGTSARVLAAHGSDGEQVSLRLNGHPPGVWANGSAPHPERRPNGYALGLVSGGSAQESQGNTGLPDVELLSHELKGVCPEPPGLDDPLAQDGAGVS
Method in brief: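 Membranes from CHO cells expressing human A2A (50 μg protein), in 50 mM Tris-HCl, 10 mM MgCl2, pH 7.4, adenosine deaminase pretreated. [³H]ZM241385 2 nM, 6–8 concentrations, 60 min at 4 °C. Nonspecific binding with 1 μM ZM241385. Filtration, scintillation counting. Ki by Cheng–Prusoff. 3–4 experiments in duplicate.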

[3] = biological target: T2, Adenosine receptor A3 (Homo sapiens, UniProt P0DMS8); experiment: Displacement of [3H]MRE-3008-F20 from human adenosine A3 receptor expressed in CHO cells after 120 mins by scintillation counter; type: cell-based
T2 sequence (P0DMS8 whole entry): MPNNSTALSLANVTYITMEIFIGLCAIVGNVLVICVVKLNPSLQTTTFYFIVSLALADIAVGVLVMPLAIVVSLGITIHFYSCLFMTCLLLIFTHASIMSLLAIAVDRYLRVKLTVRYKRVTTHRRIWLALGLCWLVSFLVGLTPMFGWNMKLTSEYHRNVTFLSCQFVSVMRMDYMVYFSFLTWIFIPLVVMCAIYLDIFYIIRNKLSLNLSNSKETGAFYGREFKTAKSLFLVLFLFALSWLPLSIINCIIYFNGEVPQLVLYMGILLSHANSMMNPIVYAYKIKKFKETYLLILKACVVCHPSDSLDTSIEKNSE

[4] = biological target: T3, Adenosine receptor A2b (Homo sapiens, UniProt P29275); experiment: Antagonist activity at human adenosine A2B receptor expressed in CHO cells assessed as inhibition of NECA-induced cAMP production; type: functional, cell-based
T3 sequence (P29275 whole entry): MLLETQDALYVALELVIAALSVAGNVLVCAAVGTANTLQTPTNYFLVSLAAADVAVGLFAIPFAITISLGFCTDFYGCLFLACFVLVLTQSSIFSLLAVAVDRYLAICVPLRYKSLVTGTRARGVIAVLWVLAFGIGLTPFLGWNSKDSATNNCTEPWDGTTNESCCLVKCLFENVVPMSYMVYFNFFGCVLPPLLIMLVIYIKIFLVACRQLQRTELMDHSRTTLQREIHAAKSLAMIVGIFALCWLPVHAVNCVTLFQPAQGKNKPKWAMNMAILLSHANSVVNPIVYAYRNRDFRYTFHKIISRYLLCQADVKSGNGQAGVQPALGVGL
Method in brief: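 Intact CHO cells (1 × 10⁶/assay) expressing human A2B, in buffer pH 7.4 with 2 IU/mL adenosine deaminase and Ro 20-1724. Preincubated 10 min at 37 °C. NECA 100 nM stimulus. Stopped with cold 6% TCA, ether-extracted, cAMP measured by competition protein binding with [³H]cAMP. IC50 from sigmoid nonlinear regression.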

[5] = biological target: T2, Adenosine receptor A3; experiment: Antagonist activity at human adenosine A3 receptor expressed in CHO cells assessed as forskolin/C1-IB-MECA-induced inhibition of cAMP production; type: functional, cell-based
Method in brief: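 Intact CHO cells (1 × 10⁶/assay) expressing human A3, in buffer pH 7.4 with 2 IU/mL adenosine deaminase and Ro 20-1724. Preincubated 10 min at 37 °C. Forskolin 1 μM with Cl-IB-MECA 100 nM. Stopped with cold 6% TCA, cAMP measured by [³H]cAMP competition protein binding. IC50 by sigmoid nonlinear regression.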

[6] = Solubility of the compound in water at pH 7.4; type: physicochemical
Method in brief: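 Hydrochloride salts, solubility measured in phosphate-buffered saline at pH 7.4.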

[7] = biological target: Adenosine receptors; A1 & A3 (Homo sapiens) (UniProt P30542+P0DMS8); experiment: Selectivity ratio of Ki for human adenosine A1 receptor to Ki for human adenosine A3 receptor

SMILES	Ki [1] [nM]	Ki [2] [nM]	Ki [3] [nM]	IC50 [4] [µM]	IC50 [5] [nM]	solubility [6] [µg/mL]	Ratio Ki [7]
Cn1cc2c(nc(NC(=O)NC3CCN(C(=O)NC4CCCCCC4)CC3)n3nc(-c4ccco4)nc23)n1	805	> 5000	7.7	> 5	26	–	–
Cl.Cn1cc2c(nc(NC(=O)NC3CCN(Cc4ccc(F)cc4)CC3)n3nc(-c4ccco4)nc23)n1	–	–	–	–	–	8000	–
Cn1cc2c(nc(NC(=O)NC3CCN(Cc4ccc(F)cc4)CC3)n3nc(-c4ccco4)nc23)n1	1050	> 5000	24	> 5	82	–	–
Cn1cc2c(nc(NC(=O)NC3CCN(C(=O)NC4CCCCC4)CC3)n3nc(-c4ccco4)nc23)n1	761	> 5000	13.7	> 5	44	–	–
COc1ccc(CN2CCC(NC(=O)Nc3nc4nn(C)cc4c4nc(-c5ccco5)nn34)CC2)cc1	1160	> 5000	13.3	> 5	45	–	87
Cn1cc2c(nc(NC(=O)NC3CCN(Cc4ccc(C#N)cc4)CC3)n3nc(-c4ccco4)nc23)n1	166	2220	11.8	> 5	40	–	14
Cc1ccc(CNC(=O)N2CCC(NC(=O)Nc3nc4nn(C)cc4c4nc(-c5ccco5)nn34)CC2)cc1	396	2810	3.9	2.12	12	–	–
C=CCN1CCC(NC(=O)Nc2nc3nn(C)cc3c3nc(-c4ccco4)nn23)CC1	3360	1420	51	> 5	212	–	–
CC(C)NC(=O)N1CCC(NC(=O)Nc2nc3nn(C)cc3c3nc(-c4ccco4)nn23)CC1	1320	> 5000	9.8	> 5	34	–	–
Cn1cc2c(nc(NC(=O)NC3CCN(Cc4ccncc4)CC3)n3nc(-c4ccco4)nc23)n1	1190	> 5000	39	> 5	166	–	–
Cn1cc2c(nc(NC(=O)NC3CCNCC3)n3nc(-c4ccco4)nc23)n1	> 5000	> 5000	65	2.43	262	–	–
COc1ccc(CNC(=O)N2CCC(NC(=O)Nc3nc4nn(C)cc4c4nc(-c5ccco5)nn34)CC2)cc1	635	> 5000	10.4	3.24	34	–	–
CCNC(=O)N1CCC(NC(=O)Nc2nc3nn(C)cc3c3nc(-c4ccco4)nn23)CC1	1500	> 5000	30	> 5	116	–	–
Cn1cc2c(nc(NC(=O)NC3CCN(C(=O)NCCc4ccccc4)CC3)n3nc(-c4ccco4)nc23)n1	182	1840	6.8	1.76	23	–	–
Cn1cc2c(nc(NC(=O)NC3CCN(Cc4ccc(Cl)cc4)CC3)n3nc(-c4ccco4)nc23)n1	724	> 5000	26	> 5	91	–	–
Cn1cc2c(nc(NC(=O)NC3CCN(Cc4ccc([N+](=O)[O-])cc4)CC3)n3nc(-c4ccco4)nc23)n1	371	> 5000	12.4	> 5	42	–	–
Cl.Cn1cc2c(nc(NC(=O)Nc3ccncc3)n3nc(-c4ccco4)nc23)n1	–	–	–	–	–	< 100	–

SMILES	Ki [1] [nM]	Ki [2] [nM]	Ki [3] [nM]	IC50 [4] [µM]	IC50 [5] [nM]	solubility [6] [µg/mL]	Ratio Ki [7]
Cn1cc2c(nc(NC(=O)NC3CCN(C(=O)NCc4ccccc4)CC3)n3nc(-c4ccco4)nc23)n1	525	> 5000	8.1	1.11	29	–	–
Cn1cc2c(nc(NC(=O)NC3CCN(C(=O)NCCCc4ccccc4)CC3)n3nc(-c4ccco4)nc23)n1	112	1640	14.5	1.54	46	–	7.7
Cn1cc2c(nc(NC(=O)NC3CCN(C(=O)NCc4ccc(F)cc4)CC3)n3nc(-c4ccco4)nc23)n1	408	3260	4.9	1.04	15	–	–
Cn1cc2c(nc(NC(=O)NC3CCN(C(=O)Nc4ccncc4)CC3)n3nc(-c4ccco4)nc23)n1	1300	1860	21	3.24	82	–	–
CCOC(=O)CN1CCC(NC(=O)Nc2nc3nn(C)cc3c3nc(-c4ccco4)nn23)CC1	348	1080	12.2	> 5	41	–	–
C#CCN1CCC(NC(=O)Nc2nc3nn(C)cc3c3nc(-c4ccco4)nn23)CC1.Cl	–	–	–	–	–	8000	–
CCCN1CCC(NC(=O)Nc2nc3nn(C)cc3c3nc(-c4ccco4)nn23)CC1	2790	1190	71	> 5	301	–	–
Cc1ccc(CN2CCC(NC(=O)Nc3nc4nn(C)cc4c4nc(-c5ccco5)nn34)CC2)cc1	1480	> 5000	13.8	> 5	50	–	107
CN1CCC(NC(=O)Nc2nc3nn(C)cc3c3nc(-c4ccco4)nn23)CC1	> 5000	> 5000	253	> 5	910	–	–
Cn1cc2c(nc(NC(=O)NC3CCN(Cc4ccccc4)CC3)n3nc(-c4ccco4)nc23)n1	703	526	30	2.06	121	–	–
C#CCN1CCC(NC(=O)Nc2nc3nn(C)cc3c3nc(-c4ccco4)nn23)CC1	802	789	25	> 5	105	–	–
Cn1cc2c(nc(NC(=O)NC3CCN(C(=O)NC4CCCC4)CC3)n3nc(-c4ccco4)nc23)n1	744	> 5000	9.3	> 5	30	–	–
Cn1cc2c(nc(NC(=O)NC3CCN(Cc4cccnc4)CC3)n3nc(-c4ccco4)nc23)n1	1330	> 5000	44	> 5	180	–	–
CN1CCN(C(=O)N2CCC(NC(=O)Nc3nc4nn(C)cc4c4nc(-c5ccco5)nn34)CC2)CC1	1120	1280	31	2.14	120	–	–
Cl.Cn1cc2c(nc(NC(=O)NC3CCN(CC4CCCCC4)CC3)n3nc(-c4ccco4)nc23)n1	3410	> 5000	9.7	> 5	30	8000	351
CN1CCC(NC(=O)Nc2nc3nn(C)cc3c3nc(-c4ccco4)nn23)CC1.Cl	–	–	–	–	–	15000	–
Cn1cc2c(nc(NC(=O)NC3CCN(C(=O)NCc4ccc(Cl)cc4)CC3)n3nc(-c4ccco4)nc23)n1	614	1140	25	0.505	90	–	–

Source: ChEMBL document CHEMBL2069218, “Water-soluble pyrazolo[4,3-e][1,2,4]triazolo[1,5-c]pyrimidines as human A₃ adenosine receptor antagonists” (J Med Chem, 2012)
